Activity calls are given as the source filed them.
Experiments:
[1] = tested on: molinema dessetae; test: Antifilarial activity against Molinema dessetae in vivo against male adult worms at a dose of 10 mg/kg subcutaneously once a day for 5 days; Active; type: functional, organism-based; parameters: dose 10 mg/kg
Outline: (§1)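 Proechimys oris of both sexes were each infected with 200 infective larvae dissected from Aedes aegypti mosquitoes. Microfilaremia was checked, and the rodents were treated 150–180 days post-infection. Compound was given subcutaneously as a 1% carboxymethylcellulose suspension once daily for 5 consecutive days. Microfilaremia was followed for 6 weeks, then adult male and female worms were counted at autopsy. A compound was scored active if no males and ≤1.6 females were found (p = 0.12).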

[2] = Antifilarial activity against Molinema dessetae in vivo in Proechimys oris the natural host at a dose of 10 mg/kg subcutaneously once a day for 5 days. Value is expressed as number of infected P. oris.; type: functional; details: route subcutaneous; outline: as §1
[3] = Effective concentration of compound necessary to kill 50% of infective larvae of Molinema dessetae after 7 days was determined in vitro; Value ranges from 20-100; type: functional
Outline: (§2)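 Infective larvae from the intermediate host were decontaminated and held 20 per 1.5 mL in a biphasic medium: L929 feeder layer with RPMI and fetal calf serum (90:10), plus penicillin and streptomycin. Compound solutions at several concentrations were made in DMSO, and 10 μL of each was added. After 7 days, survival was corrected by control, in duplicate runs. EC ranges are given in μM.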

[4] = tested on: molinema dessetae; test: Antifilarial activity against Molinema dessetae in vivo against female adult worms at a dose of 10 mg/kg subcutaneously once a day for 5 days; Active; type: functional, organism-based; parameters: dose 10 mg/kg; outline: as §1
[5] = tested on: molinema dessetae; test: Effective concentration of compound necessary to kill 90% of infective larvae of Molinema dessetae after 7 days was determined in vitro; Value ranges from 20-100; type: functional; outline: as §2
[6] = Effective concentration of compound necessary to kill 50% of infective larvae of Molinema dessetae after 7 days was determined in vitro; type: functional
[7] = tested on: molinema dessetae;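 note: in vitro assay on infective-stage larvae, EC90 being the concentration lethal to 90% of larvae after 7 days of exposure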
[8] = tested on: molinema dessetae; test: Antifilarial activity against Molinema dessetae in vivo against male adult worms at a dose of 200 mg/kg subcutaneously once a day for 5 days; Inactive; type: functional, organism-based; parameters: dose 200 mg/kg; outline: as §1
[9] = Antifilarial activity against Molinema dessetae in vivo in Proechimys oris the natural host at a dose of 200 mg/kg subcutaneously once a day for 5 days. Value is expressed as number of infected P. oris.; type: functional; details: route subcutaneous; outline: as §1
[10] = tested on: molinema dessetae; test: Effective concentration of compound necessary to kill 90% of infective larvae of Molinema dessetae after 7 days was determined in vitro; Value ranges from 100-500; type: functional; outline: as §2
[11] = tested on: molinema dessetae; test: Antifilarial activity against Molinema dessetae in vivo against female adult worms at a dose of 200 mg/kg subcutaneously once a day for 5 days; Inactive; type: functional, organism-based; parameters: dose 200 mg/kg; outline: as §1
[12] = tested on: molinema dessetae; test: Antifilarial activity against Molinema dessetae in vivo against female adult worms at a dose of 200 mg/kg subcutaneously once a day for 5 days; type: functional, organism-based; parameters: dose 200 mg/kg; outline: as §1
[13] = tested on: molinema dessetae; test: Antifilarial activity against Molinema dessetae in vivo against male adult worms at a dose of 200 mg/kg subcutaneously once a day for 5 days; Active; type: functional, organism-based; parameters: dose 200 mg/kg; outline: as §1
[14] = tested on: molinema dessetae; test: Antifilarial activity against Molinema dessetae in vivo against female adult worms at a dose of 200 mg/kg subcutaneously once a day for 5 days; Active; type: functional, organism-based; parameters: dose 200 mg/kg; outline: as §1
[15] = Effective concentration of compound necessary to kill 50% of infective larvae of Molinema dessetae after 7 days was determined in vitro; Value ranges from 100-500; type: functional; outline: as §2
[16] = tested on: molinema dessetae; test: Antifilarial activity against Molinema dessetae in vivo against male adult worms at a dose of 100 mg/kg subcutaneously once a day for 5 days; Inactive; type: functional, organism-based; parameters: dose 100 mg/kg; outline: as §1
[17] = Antifilarial activity against Molinema dessetae in vivo in Proechimys oris the natural host at a dose of 100 mg/kg subcutaneously once a day for 5 days. Value is expressed as number of infected P. oris.; type: functional; details: route subcutaneous; outline: as §1
[18] = tested on: molinema dessetae; test: Antifilarial activity against Molinema dessetae in vivo against female adult worms at a dose of 100 mg/kg subcutaneously once a day for 5 days; Inactive; type: functional, organism-based; parameters: dose 100 mg/kg; outline: as §1

Molecule	EC50 [6] [µM]	EC90 [7] [µM]	Activity [8]	Activity [9]	Activity [11]	other results
CN1CCN(S(=O)(=O)[C@@H]2O[C@H]2c2ccccc2)CC1						Activity [1]: Active; Activity [2]: 4; EC50 [3]: 100 µM; Activity [4]: Active; EC90 [5]: 100 µM
O=[N+]([O-])c1ccc(C2OC2S(=O)(=O)N2CCOCC2)cc1 (centres undefined)	< 20	< 20				
IVERMECTIN	< 20					
O=S(=O)([C@@H]1O[C@@H]1c1ccccc1)N1CCOCC1			inactive	2	inactive	EC50 [3]: 100 µM; EC90 [10]: 500 µM
CCCN1CCN(S(=O)(=O)C2OC2c2ccccc2)CC1 (centres undefined)			inactive	2		EC50 [3]: 100 µM; Activity [12]: inactive; EC90 [10]: 500 µM
O=S(=O)(C1OC1c1ccc(Cl)c(Cl)c1)N1CCOCC1 (centres undefined)	< 20			2		Activity [13]: Active; Activity [14]: Active; EC90 [5]: 100 µM
CN1CCN(S(=O)(=O)C#Cc2ccccc2)CC1	< 20	< 20	inactive	1	inactive	
C[C@H]1O[C@H]1S(=O)(=O)N1CCOCC1		> 500				EC50 [15]: 500 µM
C[C@@]1(c2ccccc2)O[C@@H]1S(=O)(=O)N1CCOCC1	> 500	> 500	inactive	2	inactive	
O=S(=O)(C1OC1c1ccccc1)N1CCN(c2cccc(C(F)(F)F)c2)CC1 (centres undefined)			inactive	2	inactive	EC50 [3]: 100 µM; EC90 [5]: 100 µM
O=C(CN1CCOCC1)c1ccccc1	> 500	> 500				Activity [16]: inactive; Activity [17]: 2; Activity [18]: inactive
CN1CCN(S(=O)(=O)C2CC2c2ccccc2)CC1 (centres undefined)		> 500	inactive	2	inactive	EC50 [15]: 500 µM
O=C(CS(=O)(=O)N1CCOCC1)c1ccccc1	> 500	> 500	inactive	2	inactive	
CN1CCNCC1 [METHYLPIPERAZINE]	> 500	> 500				
CCCCCCc1ccc(C2OC2S(=O)(=O)N2CCOCC2)cc1 (centres undefined)			inactive	1	inactive	
C1COCCN1 [MORPHOLINE]	> 500	> 500				
CN(C)S(=O)(=O)/C=C\c1ccccc1						EC50 [15]: 500 µM; EC90 [10]: 500 µM
Cc1ccccc1C1OC1S(=O)(=O)N1CCOCC1 (centres undefined)	< 20	< 20	inactive	1	inactive	
CN1CCN(S(=O)(=O)/C=C/c2ccccc2)CC1		> 500	inactive	1	inactive	EC50 [15]: 500 µM
CCN(CC)C(=O)N1CCN(C)CC1 [DIETHYLCARBAMAZINE]	> 500	> 500		2		Activity [13]: Active; Activity [14]: Active
CC1OC1S(=O)(=O)N(C)C (centres undefined)			inactive	2	inactive	EC50 [3]: 100 µM; EC90 [10]: 500 µM
O=S(=O)(C1OC1c1ccccc1)N1CCN(c2ccccc2)CC1 (centres undefined)						Activity [16]: inactive; Activity [17]: 2; EC50 [3]: 100 µM; EC90 [5]: 100 µM; Activity [18]: inactive
